# GPR7 antagonist: GPR7 receptor antagonists, primary screen, cell-based, fluorescence, single concentration. GPR7-expressing cells, fluorescence antagonist assay. inhibition, % at 4.4 µM. actives 1.1% (n = 290,000). AID 1861, 2009; in the data active = inhibition above about 16%, passing the limit was not always enough;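 note: cells stimulated with the agonist NPW; 0% = agonist with vehicle and 100% = vehicle without agonist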
# TRPML3 agonist: human TRPML3 channel agonists, primary screen, cell-based, HEK293 TRPML3-YFP, Fluo-8 calcium fluorescence, 3 µM; Mucolipin-3 (Homo sapiens), Q8TDD5; 100% = the carbachol control signal; AID 1448, 2008; actives 0.29% (n = 220,000); activation, % at 3 µM;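 active = activation above its plate's cutoff, the mean activation of the plate's test wells plus 3 SD, cut at about 12% in these data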;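 note: 0% = DMSO only wells and 100% = carbachol wells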
#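 Material: HEK293 cells stably carrying human TRPML3-YFP; compound dosing: single dose, 3 µM final nominal compound, 0.3% DMSO final; incubation: 1-h 37 °C dye load, 5-s basal, 120-s post-compound reads; technique: Fluo-8 intracellular calcium fluorescence, excitation 470-495 nm, emission 515-575 nm; read-out basis: percent activation from peak-to-basal fluorescence ratio, scaled between DMSO and carbachol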
# LANA-H2A inh: blockers of LANA interaction with H2A/H2B – biochemical, FP readout, HTS, primary screen; Protein LANA1 (Human herpesvirus 8 type P (isolate GK18)), Q9QR71; cell-free LANA-H2A/H2B peptide, fluorescence polarization; inhibition, % (concentration not given with the values); actives 0.6% (n = 320,000); AID 2629, 2010; in the data active = inhibition mostly above about 10%, no sharp cut-off; inactive = mostly below about 6.7%
# TAAR1 agonist: human TAAR1 agonists, primary screen, Fluo-8 calcium fluorescence, CHO RD-HGA16 cells | Trace amine-associated receptor 1 (Homo sapiens), Q96RJ0 | actives 0.99% (n = 360,000) | vehicle wells 0%, saturating PEA agonist 100% | activation, % at 3 µM;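 active = activation above the mean activation of all test compounds in the run plus 3 SD, cut at about 38% in these data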
# Target sequence (Q96RJ0 whole entry, looked up): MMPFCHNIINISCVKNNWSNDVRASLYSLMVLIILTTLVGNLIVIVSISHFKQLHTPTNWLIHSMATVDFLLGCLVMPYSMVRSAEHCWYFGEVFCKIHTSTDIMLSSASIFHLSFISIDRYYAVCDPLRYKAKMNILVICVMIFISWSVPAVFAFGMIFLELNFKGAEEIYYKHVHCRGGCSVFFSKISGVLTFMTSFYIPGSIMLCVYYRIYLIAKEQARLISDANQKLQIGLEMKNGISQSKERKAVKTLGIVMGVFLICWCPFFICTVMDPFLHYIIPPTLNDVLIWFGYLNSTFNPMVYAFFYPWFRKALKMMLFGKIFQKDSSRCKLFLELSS
#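 Assay system – CHO-derived RD-HGA16 cells with stable Gα16 and human TAAR1 · Compound dosing – one-point dosing at 3 µM (nominal) · Incubation – 17-24 h seeding, 75 min 37 °C dye, 30 min RT · Measured by – kinetic Fluo-8 calcium fluorescence · Control set – DMSO vehicle as 0%, PEA at EC100 as 100% · Repeats – single well for each compound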
# TAAR1 antagonist: human TAAR1 antagonists, primary screen, Fluo-8 calcium fluorescence, CHO RD-HGA16 cells; actives 1.5% (n = 360,000); AID 624466, 2012; antagonist; inhibition, % at 3 µM;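 active = inhibition above a per-plate cutoff, the mean inhibition of test compounds on that plate plus 3 SD, cut at about 49% in these data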;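 note: 0% = DMSO plus EC80 beta-PEA response and 100% = DMSO alone without agonist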
#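 Test system – hTAAR1-expressing CHO RD-HGA16 cells, Gα16-coupled · Reagent – β-PEA at EC80 concentration, post-compound challenge · Compound dosing – 3 µM, single point · Timing – 140 s kinetic read after compound, 140 s after agonist · Detection – Fluo-8 intracellular calcium dye fluorescence, real-time kinetic reads · Control set – DMSO and EC80 PEA controls · Repeats – n of 1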
# zfTRPN1 agonist: zebrafish TRPN1 channel agonists, primary screen, cell-based, HEK293, calcium fluorescence | HEK293 zebrafish TRPN1-YFP, Fluo-8 calcium fluorescence; 100% = response to 87 µM carbachol | activation, % at 3 µM | actives 0.18% (n = 220,000) | AID 1424, 2008;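 active = activation above its plate's cutoff, the mean activation of test wells on that plate plus 3 SD, cut at about 19% in these data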;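 note: 0% = DMSO alone and 100% = 87 µM carbachol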
#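 Assay system: Zebrafish TRPN1-YFP in HEK293 cells | Incubation: Dye loading 1 h at 37 °C, then 30 min room temperature | Measured by: Kinetic Fluo-8 fluorescence, ex 470-495, em 515-575 nm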
# * marks the source's active call; other numbers are inactive results; nt = no result given. This is a sample that favours compounds with a hit; in the whole collection about 3.4% have one here.
SMILES,GPR7 antagonist,TRPML3 agonist,LANA-H2A inh,TAAR1 agonist,TAAR1 antagonist,zfTRPN1 agonist
COc1cc(NC(=O)c2cccs2)c(OC)cc1NC(=O)CCC(=O)Nc1ccc2ncccc2c1,9,-1,nt,15,53*,0
COc1ccccc1Cc1c(-c2ccccc2)nc2c3ccccc3ccn12,nt,nt,nt,1,-20,nt
Cc1ccc(Sc2ncccc2N)cc1,nt,nt,37*,1,-30,nt
CC(OC(=O)c1ccccc1Br)C(=O)Nc1nc(-c2cccc([N+](=O)[O-])c2)cs1 (stereo not given),-6,1,3,5,6,1
O=[N+]([O-])c1ccc(Nc2ccc(F)cc2)nc1,3,0,1,0,-11,-2
COc1ccc(CC(=O)N2CCc3ccccc32)cc1,4,0,-4,6,-23,1
NC(Cc1ccc(Cl)cc1)c1csc(Nc2ccc(C(F)(F)F)cn2)n1 (stereo not given),nt,nt,nt,45*,33,nt
C=CCC[C@H](Cc1ccc(F)cc1)C(=O)OC[C@@H](Cc1c[nH]c2ccccc12)NC(=O)[C@@H](CC=C)CC(=O)N(CCO)Cc1ccccc1,nt,nt,-1,6,51*,nt
Cc1ccc(-c2ccccc2[C@@H]2C[C@H]3CN(C)C(=O)[C@]34CCCN24)o1,-8,1,-2,7,-5,-2
CN(CCCNC(=O)CSc1cc(=O)n(C)c2cc(Cl)ccc12)Cc1ccccc1,21*,0,0,0,-3,0
COc1ccccc1-c1ccc2c(c1)C(C)(Cc1cccc(C#N)c1)C(=O)N2 (stereo not given),nt,nt,nt,1,5,nt
C[C@H](CO)N1C[C@H](C)[C@@H](CN(C)C(=O)Nc2ccc3c(c2)OCO3)Oc2c(NC(=O)Nc3ccc(C(F)(F)F)cc3)cccc2C1=O,nt,nt,-2,34,80*,nt
COc1ccc(S(=O)(=O)N2CCC(C(=O)NCCC(=O)NCc3ccncc3)CC2)cc1,0,nt,-2,0,-16,nt
CNC(=O)c1nnsc1S(=O)(=O)c1ccc(Cl)cc1,26*,2,nt,3,25,1
C/C(=N\Nc1ccc([N+](=O)[O-])cc1)c1ccc(N2CCOCC2)cc1,-8,1,7,11,42,2
C[C@H](NC(=O)C1CC(=O)N(c2ccc3c(c2)OCCO3)C1)C(=O)N1CCCCC1 (stereo not given in full),-13,nt,16*,2,-10,nt
CN(c1ccccc1)S(=O)(=O)c1cccc(NC(=O)COc2ccccc2)c1,nt,nt,nt,7,53*,nt
O=C(CCS(=O)(=O)c1ccc(Br)cc1)N1CCCCCC1,-12,nt,1,0,-6,nt
Nc1[nH]c(C(=O)c2ccccc2)c(-c2ccc(Cl)cc2)c1C(=O)c1c[nH]c2cc(F)ccc12,nt,nt,nt,3,-14,nt
C/C(=N\Nc1ccc([N+](=O)[O-])cc1)c1ccc(-n2nncc2C)cc1,0,1,1,15,57*,0
CCOC(=O)c1ccc(N2CCN(c3ccccc3F)CC2)c(NC(=O)Nc2cccc(OC)c2)c1,-3,1,-2,10,69*,3
Nc1nonc1-n1nnc(C(=O)N/N=C/c2cccc(F)c2)c1-c1ccc2c(c1)OCO2,-17,nt,2,44*,45,nt
CC(C)(C)c1ccc(CC(=O)N2CCC2(C)C(=O)Nc2ccc3[nH]ncc3c2)cc1 (stereo not given),nt,nt,nt,3,12,nt
